Assay outcomes: PubChem BioAssay, several laboratories
B2AR ag = activates human beta-2 adrenergic receptor causing internalization | actives 0.43% (n = 340,000) | Am2.2-beta2AR cells, FAP receptor internalization, flow cytometry | response, % (concentration not given with the values);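 active means response above a set limit, near 3 SD of response in nonfluorescent compounds, cut at about 42% in these data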
MEKK2 mut-MEK5 = signal of MEK5 binding to mutant human MEKK2 PB1 domain. bead flow cytometry, Alexa488-MEK5 binding to MEKK2 mutant. percent response, % at 10 µM. actives 0.35% (n = 290,000); in the data active means percent response above about 24%, passing the limit was not always enough
MEKK2 WT-MEK5 = raises or lowers MEK5 binding to wildtype human MEKK2 PB1 domain; Q9Y2U5; actives 1.1% (n = 290,000); binding response (% of control), % at 10 µM; bead flow cytometry, Alexa488-MEK5 binding to MEKK2 WT; actives lie on both sides; in the data active means binding response below about 67% or above about 130%
ATG4B inhibitor = blocks human ATG4B protease cleavage of LC3 substrate | actives 0.51% (n = 340,000) | inhibition, % at 8.33 µM | AID 504462 | ATG4B cleavage of LC3-PLA2, NBD-HPC fluorescence, 1 h; in the data active means inhibition above about 40%
MEKK3 PB1 HTS = modulators (inhibitors or enhancers) of MEK5 binding to human MEKK3 PB1 domain | Q99759 | AID 1529 | actives 1.4% (n = 290,000) | bead-based flow cytometry, Alexa488-MEK5 binding to MEKK3; actives lie on both sides; 0 = blocked by unlabeled MEK5, 100 = vehicle | binding response (% of control), % at 10 µM;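 active means binding response more than 3 SD above or below the average of its plate-row segment, actives on both sides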;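 further: Alexa488 bead fluorescence after subtracting the streptavidin-only scavenger bead signal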
Target sequence (Q99759 whole entry, looked up, the tested form may be a part): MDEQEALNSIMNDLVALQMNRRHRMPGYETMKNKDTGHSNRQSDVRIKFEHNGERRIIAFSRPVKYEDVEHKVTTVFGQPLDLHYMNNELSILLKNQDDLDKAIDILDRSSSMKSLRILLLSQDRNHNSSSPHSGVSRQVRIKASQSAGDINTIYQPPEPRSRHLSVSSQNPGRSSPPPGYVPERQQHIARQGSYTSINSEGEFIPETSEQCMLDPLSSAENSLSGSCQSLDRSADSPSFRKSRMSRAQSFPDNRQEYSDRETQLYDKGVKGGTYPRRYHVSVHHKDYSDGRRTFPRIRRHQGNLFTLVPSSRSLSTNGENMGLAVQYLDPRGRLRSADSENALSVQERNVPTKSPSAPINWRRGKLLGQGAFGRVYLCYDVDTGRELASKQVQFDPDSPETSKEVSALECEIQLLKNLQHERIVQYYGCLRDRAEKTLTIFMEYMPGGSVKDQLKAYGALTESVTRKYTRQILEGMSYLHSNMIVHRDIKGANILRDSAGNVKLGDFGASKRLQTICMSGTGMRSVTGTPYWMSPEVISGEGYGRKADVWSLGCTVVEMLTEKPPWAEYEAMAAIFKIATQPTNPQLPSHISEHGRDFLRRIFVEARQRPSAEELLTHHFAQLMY
Dynein cargo inh = dynein cargo transport inhibition. 3617.4 mouse cells, GR-EGFP nuclear translocation imaging; test concentration mostly 20 µM; stimulated with dexamethasone, 1 µM; active compounds read low. z-score, hits read low. actives 0.47% (n = 220,000). AID 1381;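 active means plate z-score of nuclear minus cytoplasmic receptor signal below a set negative limit, without overly bright fluorescence or cell loss, cut at about -3.5 in these data, passing the limit was not always enough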;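 further: z-score of nuclear minus cytoplasmic ring GR-EGFP intensity difference per well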
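medium = tetracycline-free induction medium containing charcoal-stripped FBS | also added = 1.0 µM final dexamethasone stimulus | schedule = 48 h induction, 1 h compound, 30 min dex at 37 °C | technique = fixed, Hoechst-stained cells imaged at 10x for EGFP | measure = GR-EGFP nuclear translocation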
* hit, by the source's call; . = not tested or not shown; [ ] = dose if it differs, or a comment. The list is not random: actives were taken first. Their share in the collection is about 2.9%.

SMILES	B2AR ag	MEKK2 mut-MEK5	MEKK2 WT-MEK5	ATG4B inhibitor	MEKK3 PB1 HTS	Dynein cargo inh
CCOC(=O)C1CCN(C(=O)c2cccc(S(=O)(=O)N3c4ccccc4CC3C)c2)CC1 (stereo unspecified)	1	.	.	-6	.	.
Cc1ccc(NC(=O)c2ccc(OCc3c(C)noc3C)cc2)nc1	3	.	.	-5	.	.
Cc1ccc(NC(=S)NC(=O)c2ccccc2)cc1NC(=S)NC(=O)c1ccccc1	-2	-11	2.0*	-2	83	-0.15
Cc1nn(Cc2ccccc2Cl)c(C)c1NC(=O)CSc1n[nH]c(C)c1[N+](=O)[O-]	.	16	112	.	102	-0.29
CC(=O)SC(C[N+](=O)[O-])c1cn(C(C)=O)c2ccccc12 (stereo unspecified)	49*	5	102	-6	103	0.81
CCCN(CCC)S(=O)(=O)c1ccc(NC(=O)c2cc(C(=O)OC)cc([N+](=O)[O-])c2)cc1	4	9	116	1	102	1.2
COc1ccc(/C=C/C(=O)c2ccc(Cl)s2)cc1O	-8	2	100	-10	103	-3.8*
Cc1ccc(C(=O)c2no[n+]([O-])c2C(=O)c2ccc(C)cc2)cc1	42*	1	100	8	103	-2.1
CCC(c1ccc(O)c(O)c1)C(CC)c1ccc(O)c(O)c1 (stereo unspecified)	5	.	.	-5	.	.
COc1ccc(NC(=O)c2cc(C)nn2-c2ccccc2)cc1	-10	1	101	-7	102	.
CC(C)(C)c1ccc(CSc2nc(N)cc(=O)[nH]2)cc1	8	-2	96	-2	100	.
CCC(=O)N1N=C(c2cccs2)CC1c1ccco1 (stereo unspecified)	-3	1	13*	3	103	-0.47
CCOC(=O)c1cc(-c2cccs2)nc2c1c(C)nn2-c1ccccn1	5	-12	80	-30	103	1.1
Cc1cccc(NC2=NC(C)(C)N=C(N)N2)c1	3	-6	99	-8	110	-0.62
CCc1ccc(S(=O)(=O)/N=C2\C=C(Nc3ccc(O)cc3)C(=O)c3ccccc32)cc1	45*	-7	94	25	101	.
CCOc1ccc(C(=O)Nc2nnc(NC(=S)Nc3ccccc3)s2)cc1	103*	-12	80	-4	95	1.7
O=C(Nc1ccc(N2CCN(C(=O)c3ccccc3F)CC2)cc1)c1cncc(Br)c1	15	-1	100	-7	100	.
Nc1ccc2c(c1)C(=O)c1ccccc1C2=O	9	.	.	4	.	.
Cc1ccc(-c2nc3sc4c(c3c(=O)n2N)CC(C)(C)OC4)cc1	0	-1	96	-9	99	0.3
COc1ccc(Sc2nc3ccccc3n3c(C(F)(F)F)nnc23)cc1	11	-1	92	2	99	-0.43
c1ccc(-n2cnc3ccccc32)nc1	-17	0	101	1	98	.
O=C(Nc1ccc(N2CCOCC2)c(C(=O)O)c1)c1ccco1	.	0	99	.	98	0.31
O=C(C#Cc1ccccc1)c1ccco1	82*	4	102	-8	99	.
CN(CC(=O)N1CCN(c2cccc(Cl)c2)CC1)S(=O)(=O)c1cccs1	53*	4	105	-2	109	-0.62
Cc1ccccc1-c1nc(CN2CCC(C(=O)NCCCN3CCCC3)CC2)c(C)o1	-17	51*	198*	2	102	-0.047
SMILES	B2AR ag	MEKK2 mut-MEK5	MEKK2 WT-MEK5	ATG4B inhibitor	MEKK3 PB1 HTS	Dynein cargo inh
O=C1C[C@@H]2c3c(cccc3CN1Cc1ccc(Cl)cc1)C[C@@H](O)[C@H]2O	-3	.	.	-5	.	.
C=C1C(=O)O[C@@H]2C[C@@H](C)[C@@H]3C=CC(=O)[C@@]3(C)[C@@H](OC(C)=O)[C@H]12	.	1	103	5	98	-3.6*
N#CC1=C(N)C(C#N)(C#N)[C@H](c2c(F)cccc2F)[C@H]2CC3(CC=C12)OCCO3	19	3	98	-12	102	-1.6
Cc1occc1-c1nnc(SCC(=O)Nc2ccccc2)n1C	1	3	-13*	8	92	-0.9
NS(=O)(=O)c1ccc(CCNC(=S)NC2CCCC2)cc1	4	-15	-10*	-4	95	-0.29
O=S(=O)(Nc1cc(S(=O)(=O)N2CCOCC2)ccc1NCC1CCCO1)c1ccccc1 (stereo unspecified)	-28	.	.	-16	.	.
O=c1c(Br)ccc(Br)cc1Br	70*	.	.	-2	.	.
Cc1cc(Br)cc(Cl)c1OC(=O)c1ccncc1	11	-39	1.0*[inhibitor]	-5	1.0*[inhibitor]	.
CCN(c1ccccc1)S(=O)(=O)c1ccc(C(=O)N(CCCN(C)C)c2nc3cc4c(cc3s2)OCO4)cc1	31	25*	158*	-2	106	.
CC(C)(C)OC(=O)N1CCC(C(=O)Nc2ccc(C(=O)NCCc3ccccc3)cc2)CC1	1	.	.	0	.	.
COCCn1cnc2c1c(=O)n(CC(=O)NCC(F)(F)F)c(=O)n2Cc1ccccc1	-8	8	110	-9	107	.
O=S1(=O)CCOCCCN1Cc1cccc(C(F)(F)F)c1	-5	-6	90	-1	101	.
O=[N+]([O-])c1cc(Br)c(Nc2ccccc2)c([N+](=O)[O-])c1	47*	8	108	4	108	.
CCc1ccccc1NC(=O)C1CCN(C(=O)c2ccc([N+](=O)[O-])cc2)CC1	3	6	103	-2	103	0.21
Cn1c(=O)c(C(=O)NNC(=O)c2cccc(Cl)c2)c(O)c2ccccc21	77*	0	99	3	98	.
CCCCCOc1ccc(Br)cc1/C(C)=N/NC1=NCCN1	44*	4	126	1	98	-1
COc1ccc(C(C[N+](=O)[O-])C2(c3ccc(OC)c(OC)c3)C(=O)c3ccccc3C2=O)cc1 (stereo unspecified)	51*	2	99	-2	104	-3
CC(=O)c1ccc(N2CCN(C(=O)c3ccc4c(Cl)c5c(nc4c3)CCCC5)CC2)cc1	.	12	96	.	108	-3.6*
COc1cccc(/C=N/NC(=O)c2ccc(-c3ccccc3)cc2)c1O	0	15	101	-8	105	-0.6
N#C/C(=C/C1=C(N2CCOCC2)C(=C/c2ccccc2)/CC1)C(=O)Nc1ccccc1F	-246	.	.	5	.	.
COc1ccc(/C=C2\Sc3ccc(C(=O)NCCCN4CCCC4)cc3N(C)C2=O)cc1OC	16	35*	202*	1	107	.
CCc1nc(N(CC)CC)c2oc3ccccc3c2n1	-1	1	95	35	100	-0.19
COc1ccc(/C=N/NC(=O)c2nc(Cl)c(Cl)c(N)c2Cl)cc1COc1ccccc1F	50*	-6	93	-4	97	0.3
